Screening results deposited in PubChem by The Scripps Research Institute Molecular Screening Center.
A selection: hits, their analogues and other compounds. The true share with any hit is near 4.6%.
TAAR1 antagonist: human TAAR1 antagonism. CHO RD-HGA16 TAAR1, Fluo-8 calcium fluorescence, antagonist. inhibition, % at 3 µM. Q96RJ0. actives 1.5% (n = 360,000);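 active means inhibition above a per-plate cutoff, the mean inhibition of test compounds on that plate plus 3 SD, cut at about 49% in these data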
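Assay system: RD-HGA16 CHO cells with stable hTAAR1 and Gα16 / Reagent: EC80 β-phenethylamine stimulus / Doses: 3 µM, single point / Timing: dye loading 75 min at 37 °C, then 30 min room temperature / Measured by: Fluo-8 intracellular calcium dye fluorescence, real-time kinetic reads / Controls: vehicle wells and EC80 agonist wells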
GPR7 antagonist: antagonists of human GPR7 (neuropeptides B/W receptor 1); P48145; GPR7-expressing cells, fluorescence antagonist assay; inhibition, % at 4.4 µM; actives 1.1% (n = 290,000); AID 1861; in the data active means inhibition above about 16%, passing the limit was not always enough;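 further: cells stimulated with the agonist NPW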
CHO parental Ca: counter-screen for OX1R antagonists: effect in parental CHO cells; parental CHO-K1, ATP-induced calcium, Fluo-8 fluorescence; inhibition, % at 5.6 µM; actives 0.63% (n = 330,000);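 active means inhibition above that plate's mean sample inhibition plus 3 SD, cut at about 26% in these data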
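Measured by: calcium-sensitive Fluo-8 fluorescence / Test system: CHO parental line / Controls: ATP-challenged DMSO wells low, unchallenged DMSO wells high / Measure: % inhibition / Compound: single nominal dose of 5.6 µM per compound / Replicates: single well per compound, no replicates / Reagent: ATP as calcium-mobilizing challenge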
TAAR1 ag: human TAAR1 agonism | Q96RJ0 | CHO RD-HGA16 TAAR1, Fluo-8 calcium fluorescence; vehicle wells 0%, saturating PEA agonist 100% | activation, % at 3 µM | actives 0.99% (n = 360,000) | AID 624467;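 active means activation above the mean activation of all test compounds in the run plus 3 SD, cut at about 38% in these data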
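System: CHO-derived RD-HGA16 cells with stable Gα16 and human TAAR1 / Times: 17-24 h plating, Fluo-8 75 min 37 °C, 30 min RT / Technique: calcium-sensitive Fluo-8 signal, excitation 470-495, emission 515-575 nm / Measure: % activation relative to PEA EC100 response / Benchmarks: DMSO and PEA EC100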
OX1R antag-1: blocks the human orexin 1 receptor; O43613; OX1R-expressing cells, FRET antagonist read-out; inhibition, % at 6.6 µM; actives 1.8% (n = 330,000); in the data active means inhibition mostly above about 38%, no sharp cut-off; inactive means mostly below about 40%
Target sequence (O43613 whole entry, looked up): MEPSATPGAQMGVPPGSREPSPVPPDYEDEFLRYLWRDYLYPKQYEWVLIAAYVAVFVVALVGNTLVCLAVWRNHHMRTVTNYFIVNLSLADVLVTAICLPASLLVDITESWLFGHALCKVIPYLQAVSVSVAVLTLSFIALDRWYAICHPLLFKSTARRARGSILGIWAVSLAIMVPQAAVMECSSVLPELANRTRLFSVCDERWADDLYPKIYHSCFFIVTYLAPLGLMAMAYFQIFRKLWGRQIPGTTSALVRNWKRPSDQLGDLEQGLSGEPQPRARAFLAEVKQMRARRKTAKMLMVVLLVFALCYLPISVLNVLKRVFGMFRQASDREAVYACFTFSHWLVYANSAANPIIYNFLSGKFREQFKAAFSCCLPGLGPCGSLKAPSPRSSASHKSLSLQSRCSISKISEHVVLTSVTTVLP
OX1R antag-2: blocks the human orexin 1 receptor. O43613. CHO/OX1R cells, Fluo-8 calcium fluorescence, orexin A. inhibition, % at 5 µM. actives 0.43% (n = 330,000). AID 434989;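 active means inhibition above its plate's threshold, mean inhibition of all tested compounds on the plate plus 3 SD, cut at about 37% in these data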
OX1R Ca confirm: confirmation of human orexin 1 receptor antagonists | shares compounds with OX1R antag-2 | CHO/OX1R cells, orexin A calcium Fluo-8 fluorescence | inhibition, % at 5 µM | actives 38% (n = 1,100) | AID 492963; in the data active means inhibition above about 29%
CHO Ca counter: counter-screen for OX1R antagonists: effect in parental CHO cells | inhibition, % at 5.6 µM | parental CHO-K1, ATP-induced calcium, Fluo-8 fluorescence | actives 9.3% (n = 1,100) | shares compounds with OX1R antag-2;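 active means inhibition above a per-plate limit, the mean inhibition of that plate's test compounds plus 3 SD, cut at about 25% in these data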
OX1R HTRF confirm: confirmation of human orexin 1 receptor antagonists, HTRF format | actives 49% (n = 1,800) | inhibition, % at 6.6 µM | shares compounds with OX1R antag-1 | OX1R-expressing cells, HTRF antagonist assay; in the data active means inhibition above about 55%;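 further: CHO cells expressing OX1R stimulated with orexin A at about EC80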
CHO-K1 HTRF: counter-screen for OX1R antagonists: effect in parental CHO-K1 cells; inhibition, % at 6.6 µM; shares compounds with OX1R antag-1; actives 48% (n = 1,800); HTRF counterscreen; in the data active means inhibition above about 17%
Hits are given with their value; . = inactive; / = not tested or not shown.

SMILES	TAAR1 antagonist	GPR7 antagonist	CHO parental Ca	TAAR1 ag	OX1R antag-1	OX1R antag-2	OX1R Ca confirm	CHO Ca counter	OX1R HTRF confirm	CHO-K1 HTRF
Cc1cc(C)nc(NS(=O)(=O)c2ccc(NC(=O)c3cc(=O)c4ccccc4o3)cc2)n1	.	.	.	.	.	.	/	/	/	/
O=c1cc(-c2ccsc2)oc2ccc(-c3ccc4cc[nH]c4c3)cc12	.	/	.	.	63	72	37	.	75	.
COc1ccccc1-c1noc(CCC(=O)NC2CCCCC2)n1	.	.	.	.	.	.	/	/	/	/
Cc1sc2ncnc(N/N=C/c3cccc(O)c3)c2c1C	.	.	.	.	.	.	/	/	/	/
O=C(COC(=O)[C@H](Cc1c[nH]c2ccccc12)NC(=O)c1cccs1)NCc1ccccc1	.	.	.	.	.	.	.	.	/	/
CC(C)(C)[C@@H]1COC(=O)[C@H](Cc2ccc(F)cc2)C/C=C\C[C@@H](CC(=O)N(CCO)Cc2ccccc2)C(=O)N1	.	/	.	.	66.9	.	.	.	72.4	.
COc1ccc(OC)c(S(=O)(=O)N2CCC(C(=O)NC3CCCC3)CC2)c1	.	.	.	.	.	.	/	/	/	/
CC(C)(C)n1nc2c(c1NC(=O)c1ccccc1)CS(=O)(=O)C2	.	.	.	.	.	.	/	/	/	/
Cc1ccc(-n2c(=O)cc(N3CCC(C)CC3)[nH]c2=O)cc1	.	.	.	.	.	.	/	/	/	/
COc1ccc(CCNc2cc(C)[nH]c(=O)c2)cc1OC	.	.	.	.	45	.	.	.	.	.
COc1ccc(CCNC(=O)COc2ccc(-c3ccc(C)cc3)cc2)cc1OC	.	.	.	.	66	70	.	.	76	.
COc1ccc2oc(C(=O)Nc3nc4ccccc4[nH]3)c(C)c2c1	.	.	.	.	53	.	.	.	.	.
CCOc1ccccc1NC(=O)C1CCCN1S(=O)(=O)c1ccccc1C(F)(F)F (stereo not drawn)	.	/	.	.	79	76	39	.	85	.
CCN(CC)S(=O)(=O)c1ccc(=O)[nH]c1	.	.	.	.	.	.	/	/	/	/
Cc1cccc(NC(=O)C2CCCN2C(=O)Oc2ccccc2)c1C (stereo not drawn)	.	.	.	.	.	.	.	.	/	/
Cc1ccc(-c2nc3ccccc3[nH]2)cc1NC(=O)c1ccc2c(c1)OCO2	.	.	.	.	.	.	/	/	/	/
CCn1c(NCc2ccc(N(C)C)cc2)nc2ccccc21	.	.	.	.	.	.	/	/	/	/
COc1ccc2c(Cl)c(C(=O)N/N=C/c3c(C)[nH]c4ccccc34)sc2c1	.	.	.	.	65.3	40.8	63.2	.	93.0	.
COc1ccc(CNC(=O)CCNC(=O)c2ccc(C(C)(C)C)cc2)cc1OC	.	/	/	.	/	/	/	/	/	/
CCC(C(=O)Nc1ccc(C)cc1)c1ccccc1 (stereo not drawn)	.	.	.	.	.	.	/	/	/	/
CCc1ccc(NC(=O)N2CCCCCC2)cc1	.	.	.	.	.	.	/	/	/	/
CC(NC(C)c1ccccc1Cl)C(=O)Nc1cccc(S(=O)(=O)N2CCCCC2)c1 (stereo not drawn)	.	/	.	.	88	89	80	.	89	.
Cc1csc(-c2coc3cc(O)cc(C)c3c2=O)n1	.	.	.	.	94	60	.	.	91	.
Cc1nnc(C)n1N1C(=O)c2cccc3cccc(c23)C1=O	.	.	.	.	.	.	/	/	/	/
C[C@@H]1ON(C)[C@H]2C[C@H]3c4[nH]c5ccccc5c4CCN3C(=O)[C@@H]12	.	/	/	.	/	/	/	/	/	/
SMILES	TAAR1 antagonist	GPR7 antagonist	CHO parental Ca	TAAR1 ag	OX1R antag-1	OX1R antag-2	OX1R Ca confirm	CHO Ca counter	OX1R HTRF confirm	CHO-K1 HTRF
O=C(COc1ccccc1F)Nc1cc(S(=O)(=O)Nc2cccc(Cl)c2)ccc1O	.	/	.	.	40	75	42	.	61	.
Cc1ccc(/C=C2/Sc3ccccc3N(CC(=O)NCC3CCCO3)C2=O)cc1 (stereo not drawn)	/	.	.	/	77.5	55.1	58.6	.	87.7	.
Cc1ccc(NC(=O)c2ccc3ccccc3n2)nc1	.	.	.	.	86.9	.	37.9	.	97.1	.
O=C(CN1C(=O)/C(=C\c2cccc(Br)c2)Oc2ccccc21)NCC1CCCO1 (stereo not drawn)	.	.	.	.	67.5	.	78.8	.	90.2	.
COc1cccc(/C=N/NC(=O)c2nnn(-c3nonc3N)c2CN(C)c2ccccc2)c1	.	.	.	.	70	52	41	.	93	.
CC1CC(C)CN(C(=S)SCc2nc(N)nc(Nc3ccccc3)n2)C1 (stereo not drawn)	.	.	.	.	74.7	40.5	47.9	.	76.9	.
CC(=O)Nc1ccc(NC(=O)C(C)OC(=O)CNS(=O)(=O)/C=C/c2ccc(C)cc2)cc1 (stereo not drawn)	.	/	.	.	.	.	/	/	/	/
C/C(=N\NC(=O)Cc1ccc(Cl)c(Cl)c1)c1cccnc1	.	.	/	.	/	/	/	/	/	/
CN(Cc1c(C(=O)N/N=C/c2cccc(F)c2)nnn1-c1nonc1N)c1ccccc1	.	.	.	.	57	.	33	.	77	.
O=C(N/N=C/c1c[nH]c2ccccc12)c1sc2ccccc2c1Cl	.	.	.	.	89.7	.	40.5	.	63.4	.
CNC(=O)NC(=O)C(C)OC(=O)c1c2c(nc3ccccc13)/C(=C/c1cccs1)CC2 (stereo not drawn)	.	.	.	.	66	52	92	.	93	.
CCCSc1nnc(NC(=O)Nc2ccc(F)cc2)s1	.	.	.	.	76.7	.	.	.	.	.
CC(C)(C)OC(=O)C[C@@H]1C/C=C\C[C@H](CC(=O)NCCO)C(=O)NC[C@@H](c2ccccc2)OC1=O	.	/	.	.	.	.	/	/	/	/
Cc1cccc(NC(=S)NCC(C)CSc2ccc(Cl)cc2)c1 (stereo not drawn)	.	.	.	.	.	.	.	.	/	/
O=C(Nc1cccc(S(=O)(=O)NCc2ccco2)c1)c1cc(-c2ccccc2)nc2ccccc12	59	.	.	.	78	46	41	.	74	.
Cc1cc(NC(=O)COC(=O)COc2ccc(Cl)c(C)c2)no1	.	/	/	.	/	/	/	/	/	/
CC(C)n1ncc2c(C(=O)NCC(=O)Nc3ccccc3Br)cc(C3CC3)nc21	/	/	.	/	39.7	44.6	.	.	.	.
